# Key:
# Histone deacetylase 2 = Histone deacetylase 2 (Homo sapiens, UniProt Q92769)
# MM1.S = assay: Antiproliferative activity against human MM1.S cells assessed as inhibition of cell proliferation measured up to 72 hrs by CellTiter96 Aqueous one reagent based assay; type: functional
# THLE-2 = assay: Cytotoxicity against human THLE-2 cells assessed as decrease in cell viability measured after 72 hrs by Vialight-plus cell proliferation assay; type: cell-based; conditions: thle-2, 72 h
# Method in brief: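 Human THLE-2 cells exposed to compound for 72 h. Cytotoxicity reported as LC50 and pLC50, averaged from at least two independent experiments on different days.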
# Histone deacetylase 1 = Histone deacetylase 1 (Homo sapiens, UniProt Q13547); assay: Inhibition of full length human C-terminal His-tagged/C-terminal Flag-tagged HDAC1 using fluorogenic acetylated peptide as substrate incubated for 30 mins by fluorescence plate reader assay
# Histone deacetylase 1, sequence (Q13547 whole entry): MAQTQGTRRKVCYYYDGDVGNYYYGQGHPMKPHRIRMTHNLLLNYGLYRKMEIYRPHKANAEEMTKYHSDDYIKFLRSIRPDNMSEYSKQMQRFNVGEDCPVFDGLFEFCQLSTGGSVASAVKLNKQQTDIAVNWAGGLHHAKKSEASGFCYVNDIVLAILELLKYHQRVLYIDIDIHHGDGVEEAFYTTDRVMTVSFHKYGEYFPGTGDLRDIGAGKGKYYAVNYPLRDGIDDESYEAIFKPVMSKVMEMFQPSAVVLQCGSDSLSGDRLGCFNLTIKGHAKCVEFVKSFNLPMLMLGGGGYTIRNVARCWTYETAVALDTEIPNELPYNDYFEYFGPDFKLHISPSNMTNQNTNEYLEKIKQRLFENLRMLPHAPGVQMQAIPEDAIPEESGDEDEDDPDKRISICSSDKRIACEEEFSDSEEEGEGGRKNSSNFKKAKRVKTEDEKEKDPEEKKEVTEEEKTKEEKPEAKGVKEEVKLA
# [1] = target: Histone deacetylase 3/Nuclear receptor corepressor 2 (HDAC3/NCoR2) (Homo sapiens, UniProt O15379); assay: Inhibition of full length human C-terminal His-tagged HDAC3/human N-terminal GST-agged NCOR2 using fluorogenic acetylated peptide as substrate incubated for 30 mins by fluorescence plate reader assay; type: protein-complex assay
# Histone deacetylase 3/Nuclear receptor corepressor 2 (HDAC3/NCoR2), sequence (O15379 whole entry): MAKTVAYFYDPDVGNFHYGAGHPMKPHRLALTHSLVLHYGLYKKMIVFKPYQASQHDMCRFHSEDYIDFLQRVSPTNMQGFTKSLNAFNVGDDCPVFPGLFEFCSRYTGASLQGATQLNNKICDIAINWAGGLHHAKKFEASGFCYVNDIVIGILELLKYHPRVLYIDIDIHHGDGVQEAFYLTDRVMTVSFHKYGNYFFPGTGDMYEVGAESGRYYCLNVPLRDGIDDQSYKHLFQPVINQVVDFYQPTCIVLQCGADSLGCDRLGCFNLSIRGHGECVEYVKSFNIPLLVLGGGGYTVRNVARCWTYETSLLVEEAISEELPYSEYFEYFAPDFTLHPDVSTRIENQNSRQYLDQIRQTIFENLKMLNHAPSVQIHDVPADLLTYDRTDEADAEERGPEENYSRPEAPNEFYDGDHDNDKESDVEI
# Histone deacetylase 3/Nuclear receptor corepressor 2 (HDAC3/NCoR2), sequence (Q9Y618 whole entry, further chain): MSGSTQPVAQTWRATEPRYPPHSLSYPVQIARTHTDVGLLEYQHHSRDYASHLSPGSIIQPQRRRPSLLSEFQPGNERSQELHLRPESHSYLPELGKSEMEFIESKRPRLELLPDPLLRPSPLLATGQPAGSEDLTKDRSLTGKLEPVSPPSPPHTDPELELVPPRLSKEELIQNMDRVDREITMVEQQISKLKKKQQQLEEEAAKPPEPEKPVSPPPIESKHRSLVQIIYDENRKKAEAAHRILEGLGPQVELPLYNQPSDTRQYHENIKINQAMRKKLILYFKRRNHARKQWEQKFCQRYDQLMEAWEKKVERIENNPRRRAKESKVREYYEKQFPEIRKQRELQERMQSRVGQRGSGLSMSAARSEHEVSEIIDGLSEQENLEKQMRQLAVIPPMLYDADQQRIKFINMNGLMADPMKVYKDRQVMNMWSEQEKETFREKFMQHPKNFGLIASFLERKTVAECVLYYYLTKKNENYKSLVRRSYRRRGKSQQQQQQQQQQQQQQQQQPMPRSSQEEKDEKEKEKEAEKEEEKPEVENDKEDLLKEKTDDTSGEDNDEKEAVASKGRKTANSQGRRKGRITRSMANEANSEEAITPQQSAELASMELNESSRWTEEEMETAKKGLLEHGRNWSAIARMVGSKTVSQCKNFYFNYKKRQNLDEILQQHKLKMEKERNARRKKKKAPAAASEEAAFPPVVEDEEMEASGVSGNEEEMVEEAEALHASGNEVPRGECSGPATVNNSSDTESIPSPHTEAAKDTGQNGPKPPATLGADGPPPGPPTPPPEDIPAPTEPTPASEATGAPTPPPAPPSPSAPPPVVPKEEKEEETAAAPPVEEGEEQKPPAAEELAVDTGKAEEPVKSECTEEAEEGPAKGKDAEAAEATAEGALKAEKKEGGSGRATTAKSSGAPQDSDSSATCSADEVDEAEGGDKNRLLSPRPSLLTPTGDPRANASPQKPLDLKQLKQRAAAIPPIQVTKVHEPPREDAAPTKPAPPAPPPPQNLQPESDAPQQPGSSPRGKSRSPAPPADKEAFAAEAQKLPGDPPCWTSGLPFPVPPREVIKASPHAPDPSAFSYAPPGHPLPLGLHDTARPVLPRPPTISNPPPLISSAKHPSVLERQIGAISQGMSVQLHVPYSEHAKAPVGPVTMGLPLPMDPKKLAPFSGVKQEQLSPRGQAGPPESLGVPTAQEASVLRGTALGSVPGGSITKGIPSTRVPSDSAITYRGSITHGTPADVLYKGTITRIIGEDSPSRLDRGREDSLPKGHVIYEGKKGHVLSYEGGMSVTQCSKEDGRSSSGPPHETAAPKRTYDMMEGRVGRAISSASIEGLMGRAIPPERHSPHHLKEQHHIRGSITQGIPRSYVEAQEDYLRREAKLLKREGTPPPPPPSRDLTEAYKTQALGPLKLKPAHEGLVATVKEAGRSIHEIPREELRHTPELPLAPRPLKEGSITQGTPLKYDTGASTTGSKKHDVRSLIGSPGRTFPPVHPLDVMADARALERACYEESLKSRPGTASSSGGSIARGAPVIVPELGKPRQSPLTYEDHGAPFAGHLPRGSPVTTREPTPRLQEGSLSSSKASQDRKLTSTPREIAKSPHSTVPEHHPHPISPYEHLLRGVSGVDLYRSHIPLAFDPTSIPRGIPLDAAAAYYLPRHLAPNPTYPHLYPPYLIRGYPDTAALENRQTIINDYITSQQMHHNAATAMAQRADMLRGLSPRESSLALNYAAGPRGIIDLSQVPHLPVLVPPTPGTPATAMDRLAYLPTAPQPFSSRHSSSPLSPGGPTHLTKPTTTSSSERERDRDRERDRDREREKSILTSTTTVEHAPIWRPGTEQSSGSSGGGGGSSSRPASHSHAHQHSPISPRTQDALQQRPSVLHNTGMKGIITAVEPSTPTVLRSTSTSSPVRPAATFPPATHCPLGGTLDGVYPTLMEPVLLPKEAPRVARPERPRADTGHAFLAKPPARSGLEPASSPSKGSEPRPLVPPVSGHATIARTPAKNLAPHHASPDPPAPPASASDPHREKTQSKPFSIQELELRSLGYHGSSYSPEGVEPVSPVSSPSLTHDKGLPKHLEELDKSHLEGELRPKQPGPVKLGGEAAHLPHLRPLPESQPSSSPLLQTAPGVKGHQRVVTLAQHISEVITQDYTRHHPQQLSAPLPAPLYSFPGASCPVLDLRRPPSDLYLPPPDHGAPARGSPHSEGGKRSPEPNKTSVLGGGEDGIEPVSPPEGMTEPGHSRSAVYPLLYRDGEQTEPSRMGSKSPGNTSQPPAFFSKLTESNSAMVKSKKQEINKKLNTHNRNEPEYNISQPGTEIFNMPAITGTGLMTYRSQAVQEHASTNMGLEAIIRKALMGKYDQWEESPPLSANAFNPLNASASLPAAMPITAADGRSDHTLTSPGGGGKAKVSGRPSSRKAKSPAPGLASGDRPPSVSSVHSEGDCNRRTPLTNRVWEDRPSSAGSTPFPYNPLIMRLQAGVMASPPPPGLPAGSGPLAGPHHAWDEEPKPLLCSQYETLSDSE
# [2] = target: T1, Protein deacetylase HDAC6 (Homo sapiens, UniProt Q9UBN7); assay: Inhibition of full length human N-terminal GST-tagged HDAC6 using fluorogenic acetylated peptide as substrate incubated for 30 mins by fluorescence plate reader assay
# T1 sequence (Q9UBN7 whole entry): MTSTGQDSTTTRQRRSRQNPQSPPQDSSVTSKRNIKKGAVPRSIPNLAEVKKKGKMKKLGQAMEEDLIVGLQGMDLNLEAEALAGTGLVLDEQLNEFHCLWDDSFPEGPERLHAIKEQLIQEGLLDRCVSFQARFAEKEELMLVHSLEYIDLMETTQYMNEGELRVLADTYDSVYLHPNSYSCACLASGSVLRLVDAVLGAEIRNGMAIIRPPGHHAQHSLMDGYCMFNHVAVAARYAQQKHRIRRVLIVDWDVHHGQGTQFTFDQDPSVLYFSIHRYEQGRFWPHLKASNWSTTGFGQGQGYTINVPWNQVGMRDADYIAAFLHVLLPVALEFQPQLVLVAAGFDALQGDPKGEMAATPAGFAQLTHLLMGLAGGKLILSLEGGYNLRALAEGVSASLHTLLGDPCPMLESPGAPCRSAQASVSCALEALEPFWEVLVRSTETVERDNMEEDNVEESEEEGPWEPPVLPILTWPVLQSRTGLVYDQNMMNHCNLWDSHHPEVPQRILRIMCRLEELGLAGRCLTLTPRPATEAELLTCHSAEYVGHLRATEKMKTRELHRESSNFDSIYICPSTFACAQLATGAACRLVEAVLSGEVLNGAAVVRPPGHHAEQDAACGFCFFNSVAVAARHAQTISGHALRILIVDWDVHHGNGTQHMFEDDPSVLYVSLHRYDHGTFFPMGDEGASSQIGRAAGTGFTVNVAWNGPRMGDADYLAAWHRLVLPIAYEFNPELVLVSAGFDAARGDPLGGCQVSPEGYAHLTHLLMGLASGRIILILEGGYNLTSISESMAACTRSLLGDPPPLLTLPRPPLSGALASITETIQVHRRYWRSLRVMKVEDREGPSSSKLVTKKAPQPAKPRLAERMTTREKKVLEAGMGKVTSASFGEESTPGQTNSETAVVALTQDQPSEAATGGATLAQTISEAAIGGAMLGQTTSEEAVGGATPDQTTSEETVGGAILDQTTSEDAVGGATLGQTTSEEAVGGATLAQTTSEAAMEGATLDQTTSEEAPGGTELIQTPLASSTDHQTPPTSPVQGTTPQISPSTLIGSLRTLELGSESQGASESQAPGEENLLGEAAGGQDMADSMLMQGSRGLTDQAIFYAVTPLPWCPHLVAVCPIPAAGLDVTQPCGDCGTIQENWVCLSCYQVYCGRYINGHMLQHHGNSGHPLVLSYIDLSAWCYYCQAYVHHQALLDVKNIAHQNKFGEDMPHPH
# [3] = target: DNA (cytosine-5)-methyltransferase 1 (Homo sapiens, UniProt P26358); assay: Inhibition of human DNMT1 enzyme using polydeoxy-inosine polydeoxy-cytosine DNA as substrate incubated for 15 mins in presence of SAM by TR-FRET assay
# [4] = Permeability of the compound in PBS/EtOH buffer (70:30) incubated for 18 hrs by UV plate reader based PAMPA assay; type: ADME; conditions: read-out: permeability
# [5] = target: T2, Histone-lysine N-methyltransferase EHMT2 (Homo sapiens, UniProt Q96KQ7); assay: Inhibition of human G9a enzyme using histone monomethyl-H3K9 peptide as substrate incubated for 1 hr in presence of SAM by TR-FRET assay
# T2 sequence (Q96KQ7 whole entry): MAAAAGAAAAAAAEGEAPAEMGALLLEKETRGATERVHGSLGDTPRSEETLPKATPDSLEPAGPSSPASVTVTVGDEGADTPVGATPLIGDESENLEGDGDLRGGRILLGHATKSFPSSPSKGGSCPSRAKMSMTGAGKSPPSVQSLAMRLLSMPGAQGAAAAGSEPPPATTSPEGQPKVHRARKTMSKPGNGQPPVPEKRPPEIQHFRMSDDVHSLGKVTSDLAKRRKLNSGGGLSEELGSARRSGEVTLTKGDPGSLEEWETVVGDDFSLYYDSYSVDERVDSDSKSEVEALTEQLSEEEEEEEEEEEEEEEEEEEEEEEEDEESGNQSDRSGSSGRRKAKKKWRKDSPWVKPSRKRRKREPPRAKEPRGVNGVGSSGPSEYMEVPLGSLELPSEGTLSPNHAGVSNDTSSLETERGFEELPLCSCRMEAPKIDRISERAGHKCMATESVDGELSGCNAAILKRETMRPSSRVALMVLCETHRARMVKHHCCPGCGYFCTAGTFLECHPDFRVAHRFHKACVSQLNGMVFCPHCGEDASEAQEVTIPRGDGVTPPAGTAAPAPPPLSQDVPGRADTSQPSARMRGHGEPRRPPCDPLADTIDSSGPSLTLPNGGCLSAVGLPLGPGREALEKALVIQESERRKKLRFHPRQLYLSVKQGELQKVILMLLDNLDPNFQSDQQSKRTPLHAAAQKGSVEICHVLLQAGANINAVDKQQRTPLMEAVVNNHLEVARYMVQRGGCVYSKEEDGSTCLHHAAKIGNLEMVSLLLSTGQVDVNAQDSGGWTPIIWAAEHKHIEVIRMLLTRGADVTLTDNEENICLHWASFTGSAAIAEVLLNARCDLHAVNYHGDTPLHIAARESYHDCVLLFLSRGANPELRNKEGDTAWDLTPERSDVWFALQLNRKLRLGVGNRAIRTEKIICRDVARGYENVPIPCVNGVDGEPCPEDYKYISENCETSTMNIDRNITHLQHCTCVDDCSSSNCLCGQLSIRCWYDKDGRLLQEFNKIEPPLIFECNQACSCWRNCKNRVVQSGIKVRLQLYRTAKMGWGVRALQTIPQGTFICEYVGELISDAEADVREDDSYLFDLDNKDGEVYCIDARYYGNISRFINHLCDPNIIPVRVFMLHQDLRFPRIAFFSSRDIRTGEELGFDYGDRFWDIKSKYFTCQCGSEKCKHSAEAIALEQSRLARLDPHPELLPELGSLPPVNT
# [6] = time hrs <=72, read-out: pGI50 (converted)
# Histone deacetylase 2, sequence (Q92769 whole entry): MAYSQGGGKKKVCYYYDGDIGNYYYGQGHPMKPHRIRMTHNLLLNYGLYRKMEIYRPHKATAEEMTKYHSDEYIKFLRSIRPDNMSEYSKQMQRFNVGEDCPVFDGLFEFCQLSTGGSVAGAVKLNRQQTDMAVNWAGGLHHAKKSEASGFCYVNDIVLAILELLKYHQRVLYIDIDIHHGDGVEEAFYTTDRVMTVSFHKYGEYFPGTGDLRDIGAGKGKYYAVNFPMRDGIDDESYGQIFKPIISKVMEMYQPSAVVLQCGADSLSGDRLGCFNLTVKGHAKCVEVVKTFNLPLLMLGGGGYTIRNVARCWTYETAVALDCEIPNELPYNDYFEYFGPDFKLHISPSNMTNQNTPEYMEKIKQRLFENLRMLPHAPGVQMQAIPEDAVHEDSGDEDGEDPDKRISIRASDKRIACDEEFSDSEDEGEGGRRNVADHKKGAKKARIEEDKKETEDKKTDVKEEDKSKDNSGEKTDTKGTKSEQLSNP
Compound,IC50 (Histone deacetylase 2) [nM],"GI50 (MM1.S; time hrs <=72, read-out: GI50) [nM]",GI50 (MM1.S; [6]) [nM],LC50 (THLE-2) [nM],pLC50 (THLE-2),IC50 (Histone deacetylase 1) [nM],IC50 [1] [nM],IC50 [2] [nM],IC50 [3] [nM],Papp at 18 h [4] [×10⁻⁶ cm/s],IC50 [5] [nM]
COc1cc2c(NC3CCN(C)CC3)cc(-c3ccc(C)o3)nc2cc1OCCCN1CCCC1,> 10000,1040,1070,1780,5.75,> 10000,> 10000,> 10000,,,
COc1cc2c(NC3CCN(c4ccc(C(=O)NO)cc4)CC3)cc(-c3ccc(C)o3)nc2cc1OCCCN1CCCC1,,> 10000,> 10000,6656,5.18,415,,133,691,0.014,25
COc1cc2nc(-c3ccc(C)o3)cc(NCC3CCN(Cc4ccc(C(=O)NO)cc4)CC3)c2cc1OC,,217,219,204,6.69,330,,84,267,0.556,> 10000
COc1cc2c(NCC3CCN(C)CC3)cc(-c3ccc(C)o3)nc2cc1OCCCN1CCCC1,> 10000,3840,3800,1300,5.89,> 10000,> 10000,> 10000,,,
COc1cc2c(NCc3ccc(-c4ccc(C(=O)NO)cc4)cc3)cc(-c3ccc(C)o3)nc2cc1OCCCN1CCCC1,,1810,1820,13500,4.87,45,,127,2570,0.11,2240
COc1cc2c(NCC3CCN(c4ccc(C(=O)NO)cc4)CC3)cc(-c3ccc(C)o3)nc2cc1OCCCN1CCCC1,,3760,3720,9700,5.01,78,,67,417,0.05,269
COc1cc2c(NCC3CCC(C(=O)NO)CC3)cc(-c3ccc(C)o3)nc2cc1OCCCN1CCCC1 (centres undefined),159,> 10000,> 10000,26100,4.58,22,109,34,531,,55
COc1cc2nc(-c3ccc(C)o3)nc(NCC3CCN(c4ncc(C(=O)NO)cn4)CC3)c2cc1OC,38,,,,,7,21,506,> 10000,,> 10000
COc1cc2c(NCC3CCN(c4ncc(C(=O)NO)cn4)CC3)cc(-c3ccc(C)o3)nc2cc1OCC1CCNCC1,,> 10000,> 10000,19700,4.71,6,,351,1140,0.025,2070
COc1cc2c(NC3CCN(c4ncc(C(=O)NO)cn4)CC3)cc(C)nc2cc1OCCCN1CCCC1,,> 10000,> 10000,33250,4.48,17,,118,2040,0.075,34
COc1cc2nc(C3CCCCC3)cc(NCC3CCN(c4ncc(C(=O)NO)cn4)CC3)c2cc1OC,,195,195,2298,5.64,2,,111,> 10000,0.21,> 10000
COc1cc2nc(-c3ccc(C)o3)cc(NCC3CCN(C4CC(C(=O)NO)C4)CC3)c2cc1OC (centres undefined),,1980,2000,10410,4.98,453,,3180,540,0.068,> 10000
